# Assay outcomes: PubChem BioAssay, several laboratories
# A selection: hits, their analogues and other compounds. The true share with any hit is near 2%.
# ARNT-TACC3 inh = ARNT/TACC3 interaction disruption; Q9Y6A5; AlphaScreen His-ARNT PAS-B/GST-TACC3 binding, luminescence; TACC3 fragment carries E629A point mutation; inhibition, % at 9.99 µM; 390,000 compounds, 0.66% hits; AID 623870;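 active means mean inhibition of replicates at least 50% and at least half of replicates each reaching 50%; inconclusive means half or more replicates reach 50% but mean below 50%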;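 further: 0% = complete ARNT plus TACC3 wells and 100% = ARNT alone without TACC3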
# NSD2 HMT inh = inhibitors of human histone methyltransferase NSD2 | 310,000 compounds, 0.54% hits | NSD2 peptide methylation, AlphaScreen, 120 min | O96028 | AID 743445 | inhibition, % at 12.5 µM; in the data active means inhibition above about 50%
# XiGFP reactiv = X-chromosome reactivation activator | XiGFP mouse fibroblasts, % GFP-positive cells imaging, 3 d; cells co-treated with 5-aza-dC sensitizer; scaled so ellipticine positive control = 100% | activation, % at 7.58 µM | 360,000 compounds, 0.055% hits;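 active means mean normalized replicate activation at least 10% and every replicate at or above 10%; inconclusive means only one of the two criteria met; inactive means mean below 10% and not all replicates reach 10%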;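 further: 0% = median of on-plate neutral control wells and 100% = ellipticine 6 µM median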
#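 System: SV40-immortalized XiGFP fibroblast cells, line 68-5-11 / Incubation: 3-day compound exposure, then 15 min fixation at room temperature / Compound: single concentration per compound, delivered by pin transfer / Buffer or medium: DMEM plus 5-aza-dC sensitizer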
# SR-BI DiI inh = blocks mouse SR-BI lipid uptake from DiI-HDL; Q61009; inhibition, % at 12.5 µM; AID 488896; 320,000 compounds, 0.96% hits; ldlA[mSR-BI] CHO cells, DiI-HDL uptake fluorescence, 3 h;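 active means mean replicate inhibition of at least 70% and a set share of replicates each scoring 70 or more; inconclusive means meets just one of the two criteria; inactive means fails both criteria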;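 further: 0% = median of neutral control wells and 100% = median of positive control wells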
# Target sequence (Q61009 whole entry, looked up): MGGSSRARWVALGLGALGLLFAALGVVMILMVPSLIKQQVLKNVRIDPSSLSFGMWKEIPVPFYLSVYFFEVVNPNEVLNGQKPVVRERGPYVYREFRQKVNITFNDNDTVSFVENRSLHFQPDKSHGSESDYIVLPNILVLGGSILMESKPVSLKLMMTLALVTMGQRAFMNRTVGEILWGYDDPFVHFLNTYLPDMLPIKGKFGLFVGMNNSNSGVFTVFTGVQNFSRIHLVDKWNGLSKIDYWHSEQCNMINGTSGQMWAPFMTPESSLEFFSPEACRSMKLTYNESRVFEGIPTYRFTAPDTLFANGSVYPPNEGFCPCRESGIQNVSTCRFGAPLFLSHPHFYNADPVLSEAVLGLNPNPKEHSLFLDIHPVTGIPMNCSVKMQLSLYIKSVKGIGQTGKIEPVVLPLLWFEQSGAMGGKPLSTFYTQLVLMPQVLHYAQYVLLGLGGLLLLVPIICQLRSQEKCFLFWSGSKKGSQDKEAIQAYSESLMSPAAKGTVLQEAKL
# HGIII-sPLA2 inh = Inhibits HGIII-sPLA2 liposome hydrolysis, primary screen | Q9NZ20 | QFRET BODIPY PC-A2 liposome hydrolysis, fluorescence | inhibition, % at 12.2 µM | 370,000 compounds, 0.56% hits | AID 743126;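 active means inhibition above mean plus 3 SD of compounds lying within the high and low control bounds, cut at about 19% in these data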;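 further: 0% = median of test compound wells and 100% = no enzyme DMSO wells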
# SR-BI uptake up = SR-BI HDL lipid transfer activation | AID 504775 | activation, % at 12.5 µM | CHO ldlA[mSR-BI] cells, DiI-HDL uptake fluorescence, 3 h; 100 = double the neutral-control signal | 320,000 compounds, 0.096% hits;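 active means mean replicate activation of at least 60% and every replicate at or above 60%; inconclusive means mean or all-replicate condition met, but not both; inactive means mean below 60% and not all replicates reaching 60%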;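 further: 0% = median plate neutral-control signal and 100% = twice that signal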
#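 Test system: SR-BI-overexpressing, LDLR-lacking CHO cells; Medium: Ham's F12 with 0.5% BSA, HEPES 25 mM, pH 7.4; Schedule: 3 h, 37 °C; Technique: bottom-read fluorescence, 550/595 nm.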
# Active calls of the source: *; ? = inconclusive; nt = no result shown.
SMILES,ARNT-TACC3 inh,NSD2 HMT inh,XiGFP reactiv,SR-BI DiI inh,HGIII-sPLA2 inh,SR-BI uptake up
Cc1ccc(NC(=O)COc2ccc(-c3nnco3)cc2)cc1S(=O)(=O)N1CCOCC1,2,7,23*,nt,-4,nt
C/C(=N\NC(=O)c1cc(C)nc2ccccc12)c1ccccn1,nt,2,0,-4,5,4
O=C(Nc1ccc(N2CCCC2)cc1)c1cccc(-c2cc3ccccc3oc2=O)c1,2,-1,0,90*,16,-90
O=C(Nc1ccccc1)N[C@H](Cc1ccccc1)Cn1cc(CN2C(=O)COC[C@H]2c2ccccc2)nn1,1,nt,nt,nt,nt,nt
CCN(CC)S(=O)(=O)c1ccc(Cl)c(NC(=S)NC(=O)C2CCCC2)c1,-3,3,0,71*,-5,-71
C[C@@H]1CN([C@@H](C)CO)S(=O)(=O)c2ccc(C#CCN(C)C)cc2O[C@H]1CN(C)Cc1ccncc1,-6,nt,-1,nt,nt,nt
O=C(Nc1ccc(Cl)cc1)c1ccc(CN2CCc3ccccc3C2)cc1,16,nt,0,38,20*,-38
O=C(COC(=O)COc1ccccc1)Nc1ccc(Br)cc1F,-7,-2,0,-63,-1,63*
Cc1ccc(C(=O)NNC(=O)c2ccccc2O)cc1S(=O)(=O)N1CCCCC1,0,1,1,78*,8,-78
COc1ccccc1NC(=O)N(C)C[C@H]1Oc2ncc(Br)cc2C(=O)N([C@H](C)CO)C[C@H]1C,-14,nt,1,nt,3,nt
O=C(Nc1ccc(N2CCCC2)cc1)c1cccc(Cl)c1Cl,-1,2,0,79*,18,-79
O=c1oc2ccccc2c2c1ncn2C1CCCCC1,9,3,nt,8,5,-8
O=C(c1ccccc1Br)N1CCN(c2ncccn2)CC1,-17,3,0,nt,8,nt
CCn1c(SCC(=O)N/N=C/c2ccc(O)c(OC)c2)nc2ccccc21,-11,3,0,-22,-5,22
CN1C[C@@H](O)COC[C@@H]2O[C@@H](CC(=O)NC3CCC3)CC[C@H]21,6,nt,0,nt,nt,nt
CCn1c2ccccc2c2cc(NC(=O)c3ccco3)ccc21,7,nt,nt,82*,0,-82
COc1ccc(NC(=O)c2cc(-c3ccco3)nc3ccccc23)cc1S(=O)(=O)N1CCOCC1,4,6,0,89*,-7,-89
CCCOC(=O)Nc1nc2ccccc2o1,-7,4,nt,-20,6,20
COc1cnc(-c2ccccn2)nc1Sc1ccc(F)cc1,46*,13,0,14,4,-14
O=C(CSc1cccc2cccnc12)Nc1cc(C(=O)O)cc(C(=O)O)c1,68*,6,0,-21,5,21
O=C1Nc2ccc(Br)cc2C1=Nc1cccnc1,nt,67*,0,nt,6,nt
CCOC(=O)c1ccc(NC(=O)C2=C(C)Nc3nc(CCCO)nn3C2c2ccc(OC)cc2)cc1 (centres undefined),1,-1,nt,-12,-11,12
Cc1cc(C=O)c(C)n1-c1ccc(Oc2ccc([N+](=O)[O-])cn2)cc1,-11,0,0,-4,-1,4
O=C(N[C@@H]1CC[C@@H](CC(=O)N2CCC(Cc3ccccc3)CC2)O[C@@H]1CO)c1cnccn1,12,nt,0,nt,nt,nt
N#Cc1ccc(C(=O)Nc2cc(S(=O)(=O)N3CCOCC3)ccc2N2CCCC2)cc1,nt,-1,0,-11,-5,11
SMILES,ARNT-TACC3 inh,NSD2 HMT inh,XiGFP reactiv,SR-BI DiI inh,HGIII-sPLA2 inh,SR-BI uptake up
CN1CCN(c2nc(-c3ccccn3)nc3ccccc23)CC1,67*,6,nt,8,9,-8
N#C/C(=C(/O)c1ccc(C(=O)c2ccccc2)cc1)c1nc2ccccc2[nH]1,-10,-2,0,-243,5,243*
O=C(NCc1cccs1)c1cc(-c2ccccc2)nn1CC1CC(c2cccc([N+](=O)[O-])c2)=NO1 (centres undefined),8,nt,0,30,-1,-30
O=C(CNC(=O)c1ccc(Cl)cc1)OCN1C(=O)c2ccccc2C1=O,-3,1,0,-11,0,11
C=CCNCCCCOc1ccc(Br)cc1C,-14,66*,0,-23,-1,23
COc1cc([N+](=O)[O-])ccc1NC(=O)CSc1ccccn1,-2,nt,nt,18,nt,-18
O=C(CCc1ccccc1)Nc1nnc(-c2cccs2)o1,25,nt,0,-3,-3,3
Cc1nnc(NC(=O)c2ccc(S(=O)(=O)N3CC(C)OC(C)C3)cc2)o1 (centres undefined),64*,-1,0,-17,-3,17
Nc1c(C(=O)Nc2ccc(S(=O)(=O)N3CCCC3)cc2)sc2nc3cc4c(cc3cc12)CCC4,-12,-1,63*,55,-15,-55
O=C(c1ccccc1F)N(Cc1ccc2c(c1)OCO2)Cc1cc2cc3c(cc2n2nnnc12)OCO3,-3,0,nt,72*,5,nt
O=C(C1=C(O)C(=O)N(c2ncccn2)C1c1ccc(F)cc1)c1ccco1 (centres undefined),-3,0,4,-14,-5,14
Cc1ccc(C(=O)N/N=C/c2c(O)ccc3ccccc23)cn1,-6,22,0,93*,30*,-93
COc1ccc(-c2oc(=O)c3cc(OC)c(OC)cc3c2C#CCCCO)cc1,-29,nt,0,78*,-11,-78
Cc1cc(C)c(S(=O)(=O)N2CCN(C(=O)c3c(C)nn(-c4ccccc4)c3Cl)CC2)c(C)c1,10,1,0,78*,2,-78
CN1C(=O)c2cc(NC(=O)Nc3ccccc3)ccc2OC[C@H]2O[C@H](CC(=O)O)CC[C@@H]21,nt,nt,0,nt,nt,nt
COc1cc(-c2nc(-c3cccc(C)c3)no2)cc(OC)c1OC,-3,-1,nt,84*,-2,-84
O=C(COc1ccccc1Cl)NCCCN1CCOCC1,-3,3,nt,-19,1,19
COc1cc(NC(=O)c2cc(C3CC3)on2)c(OC)cc1Cl,-3,nt,0,81*,1,-81
CCC(=O)NC(=S)Nc1cccc(NC(=O)c2ccc(Cl)cc2Cl)c1,-3,2,nt,81*,-2,-81
